Measurements published in ChEMBL document CHEMBL1122824, “Synthesis and biological properties of (carboxyalkyl)amino-substituted bicyclic lactam inhibitors of angiotensin converting enzyme” (J Med Chem, 1985).
“And” between values parts separate entries of the source, which are not always exact repeats. Equal entries are not always repeated.

What was measured:
[1] = biological target: T1, Angiotensin-converting enzyme (Oryctolagus cuniculus, UniProt P12822); assay: Inhibition of Angiotensin I converting enzyme
T1 sequence (P12822 whole entry): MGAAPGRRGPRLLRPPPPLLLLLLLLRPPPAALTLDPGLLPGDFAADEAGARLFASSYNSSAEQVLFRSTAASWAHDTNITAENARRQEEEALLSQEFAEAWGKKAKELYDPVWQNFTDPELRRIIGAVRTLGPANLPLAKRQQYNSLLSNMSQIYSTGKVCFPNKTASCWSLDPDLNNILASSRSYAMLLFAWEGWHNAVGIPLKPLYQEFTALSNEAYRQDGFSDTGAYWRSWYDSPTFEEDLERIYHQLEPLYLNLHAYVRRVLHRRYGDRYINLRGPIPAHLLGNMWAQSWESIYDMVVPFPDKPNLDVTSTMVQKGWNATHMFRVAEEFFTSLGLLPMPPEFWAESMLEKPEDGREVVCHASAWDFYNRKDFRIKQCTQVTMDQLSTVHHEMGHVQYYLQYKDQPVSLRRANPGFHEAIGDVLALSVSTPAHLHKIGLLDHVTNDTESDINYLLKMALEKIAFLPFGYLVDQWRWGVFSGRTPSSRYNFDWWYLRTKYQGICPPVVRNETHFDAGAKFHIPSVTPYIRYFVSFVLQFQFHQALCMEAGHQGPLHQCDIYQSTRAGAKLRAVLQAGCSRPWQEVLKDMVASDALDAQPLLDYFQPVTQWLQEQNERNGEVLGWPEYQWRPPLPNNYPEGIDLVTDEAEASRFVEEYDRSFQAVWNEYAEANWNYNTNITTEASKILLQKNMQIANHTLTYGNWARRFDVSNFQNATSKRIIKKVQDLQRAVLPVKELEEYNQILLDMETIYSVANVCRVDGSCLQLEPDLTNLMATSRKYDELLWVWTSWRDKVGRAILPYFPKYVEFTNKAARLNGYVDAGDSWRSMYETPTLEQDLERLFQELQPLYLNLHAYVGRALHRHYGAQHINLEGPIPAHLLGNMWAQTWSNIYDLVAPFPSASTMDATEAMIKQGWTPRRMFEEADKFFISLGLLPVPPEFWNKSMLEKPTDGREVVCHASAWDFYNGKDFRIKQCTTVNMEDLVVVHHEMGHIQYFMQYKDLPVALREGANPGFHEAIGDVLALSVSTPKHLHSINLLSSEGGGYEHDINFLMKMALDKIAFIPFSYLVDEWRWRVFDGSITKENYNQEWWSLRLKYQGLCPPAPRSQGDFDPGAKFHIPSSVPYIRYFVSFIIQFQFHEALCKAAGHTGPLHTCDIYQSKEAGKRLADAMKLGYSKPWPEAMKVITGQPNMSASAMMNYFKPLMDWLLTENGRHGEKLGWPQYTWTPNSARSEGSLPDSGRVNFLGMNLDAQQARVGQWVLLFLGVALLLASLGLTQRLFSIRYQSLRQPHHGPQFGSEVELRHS

Rattus norvegicus [2] = assay: Effects of oral dosing (10 mg/kg) on systolic blood pressure in spontaneously hypertensive rats, day 4,at 2 hr; type: functional, Artery
How it was run: (§1)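 Spontaneously hypertensive rats, 6 per group, were dosed orally once daily for 4 days at 0.1, 1.0 or 10 mg/kg. Systolic pressure was recorded before the first dose and at 2 and 24 h after each daily dose. Values are group mean ±SE with change from predose.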

Rattus norvegicus [3] = assay: Effects of oral dosing (1 mg/kg) on systolic blood pressure in spontaneously hypertensive rats, day 1,at 24 hr; type: functional, Artery; how it was run: as §1
Rattus norvegicus [4] = assay: Effects of oral dosing (1 mg/kg) on systolic blood pressure in spontaneously hypertensive rats, day 1,at 2 hr; type: functional, Artery; how it was run: as §1
Rattus norvegicus [5] = assay: Effects of oral dosing (1 mg/kg) on systolic blood pressure in spontaneously hypertensive rats, day 2,at 24 hr; type: functional, Artery; how it was run: as §1
Rattus norvegicus [6] = assay: Effects of oral dosing (1 mg/kg) on systolic blood pressure in spontaneously hypertensive rats, day 2,at 2 hr; type: functional, Artery; how it was run: as §1
Rattus norvegicus [7] = assay: Effects of oral dosing (1 mg/kg) on systolic blood pressure in spontaneously hypertensive rats, day 3,at 24 hr; type: functional, Artery; how it was run: as §1
Rattus norvegicus [8] = assay: Effects of oral dosing (1 mg/kg) on systolic blood pressure in spontaneously hypertensive rats, day 3,at 2 hr; type: functional, Artery; how it was run: as §1
Rattus norvegicus [9] = assay: Effects of oral dosing (1 mg/kg) on systolic blood pressure in spontaneously hypertensive rats, day 4,at 24 hr; type: functional, Artery; how it was run: as §1
Rattus norvegicus [10] = assay: Effects of oral dosing (1 mg/kg) on systolic blood pressure in spontaneously hypertensive rats, day 4,at 2 hr; type: functional, Artery; how it was run: as §1
Rattus norvegicus [11] = species: Rattus norvegicus; assay: Predose systolic blood pressure in spontaneously hypertensive rats; type: functional, Artery; how it was run: as §1
Rattus norvegicus [12] = assay: Effects of oral dosing (10 mg/kg) on systolic blood pressure in spontaneously hypertensive rats, day 1,at 24 hr; type: functional, Artery; how it was run: as §1
Rattus norvegicus [13] = assay: Effects of oral dosing (10 mg/kg) on systolic blood pressure in spontaneously hypertensive rats, day 1,at 2 hr; type: functional, Artery; how it was run: as §1
Rattus norvegicus [14] = assay: Effects of oral dosing (10 mg/kg) on systolic blood pressure in spontaneously hypertensive rats, day 2,at 24 hr; type: functional, Artery; how it was run: as §1
Rattus norvegicus [15] = assay: Effects of oral dosing (10 mg/kg) on systolic blood pressure in spontaneously hypertensive rats, day 2,at 2 hr; type: functional, Artery; how it was run: as §1
Rattus norvegicus [16] = assay: Effects of oral dosing (10 mg/kg) on systolic blood pressure in spontaneously hypertensive rats, day 3,at 24 hr; type: functional, Artery; how it was run: as §1
Rattus norvegicus [17] = assay: Effects of oral dosing (10 mg/kg) on systolic blood pressure in spontaneously hypertensive rats, day 3,at 2 hr; type: functional, Artery; how it was run: as §1
Rattus norvegicus [18] = assay: Effects of oral dosing (10 mg/kg) on systolic blood pressure in spontaneously hypertensive rats, day 4,at 24 hr; type: functional, Artery; how it was run: as §1
Rattus norvegicus [19] = assay: Effects of oral dosing (0.1 mg/kg) on systolic blood pressure in spontaneously hypertensive rats, day 1,at 24 hr; type: functional, Artery; how it was run: as §1
Rattus norvegicus [20] = assay: Effects of oral dosing (0.1 mg/kg) on systolic blood pressure in spontaneously hypertensive rats, day 1,at 2 hr; type: functional, Artery; how it was run: as §1
Rattus norvegicus [21] = assay: Effects of oral dosing (0.1 mg/kg) on systolic blood pressure in spontaneously hypertensive rats, day 2,at 24 hr; type: functional, Artery; how it was run: as §1
Rattus norvegicus [22] = assay: Effects of oral dosing (0.1 mg/kg) on systolic blood pressure in spontaneously hypertensive rats, day 2,at 2 hr; type: functional, Artery; how it was run: as §1
Rattus norvegicus [23] = assay: Effects of oral dosing (0.1 mg/kg) on systolic blood pressure in spontaneously hypertensive rats, day 3,at 24 hr; type: functional, Artery; how it was run: as §1
Rattus norvegicus [24] = assay: Effects of oral dosing (0.1 mg/kg) on systolic blood pressure in spontaneously hypertensive rats, day 3,at 2 hr; type: functional, Artery; how it was run: as §1
Rattus norvegicus [25] = assay: Effects of oral dosing (0.1 mg/kg) on systolic blood pressure in spontaneously hypertensive rats, day 4,at 2 hr; type: functional, Artery; how it was run: as §1
Rattus norvegicus [26] = assay: Effects of oral dosing (0.1 mg/kg) on systolic blood pressure in spontaneously hypertensive rats, day 4,at 24 hr; type: functional, Artery; how it was run: as §1

With O=C(O)CN1C(=O)[C@@H](N[C@@H](CCc2ccccc2)C(=O)O)CCCc2ccccc21 the IC50 [1] was 4 nM.
In the case of O=C(O)CN1C(=O)[C@H](N[C@@H](CCc2ccccc2)C(=O)O)CCCc2ccccc21, the IC50 [1] is reported as 62 nM.
Work on O=C(O)CN1C(=O)[C@H](N[C@@H](CCc2ccccc2)C(=O)O)Cc2ccccc21 yielded an IC50 [1] of 5100 nM.
For O=C(O)CN1C(=O)[C@@H](N[C@@H](CCc2ccccc2)C(=O)O)Cc2ccccc21, the IC50 [1] was 610 nM and 1200 nM.
Compound CCOC(=O)[C@H](CCc1ccccc1)N[C@@H](C)C(=O)N1CCC[C@H]1C(=O)O has a Systolic blood pressure (Rattus norvegicus [2]) of 135.5 mmHg, a Systolic blood pressure (Rattus norvegicus [3]) of 169.5 mmHg and a Systolic blood pressure (Rattus norvegicus [4]) of 160 mmHg. The Systolic blood pressure (Rattus norvegicus [5]) was 168.7 mmHg, the Systolic blood pressure (Rattus norvegicus [6]) was 158.7 mmHg and the Systolic blood pressure (Rattus norvegicus [7]) was 160 mmHg. For the same compound, the Systolic blood pressure (Rattus norvegicus [8]) was 146.7 mmHg, the Systolic blood pressure (Rattus norvegicus [9]) was 160.8 mmHg and the Systolic blood pressure (Rattus norvegicus [10]) was 145 mmHg. The Systolic blood pressure (Rattus norvegicus [11]) was 197.7 mmHg and 186.8 mmHg and 199 mmHg, the Systolic blood pressure (Rattus norvegicus [12]) was 168.3 mmHg and the Systolic blood pressure (Rattus norvegicus [13]) was 152.5 mmHg. The Systolic blood pressure (Rattus norvegicus [14]) was 163 mmHg, the Systolic blood pressure (Rattus norvegicus [15]) was 138.5 mmHg and the Systolic blood pressure (Rattus norvegicus [16]) was 174 mmHg. The Systolic blood pressure (Rattus norvegicus [17]) was 124.5 mmHg, the Systolic blood pressure (Rattus norvegicus [18]) was 159.8 mmHg and the Systolic blood pressure (Rattus norvegicus [19]) was 175.8 mmHg. It also gave a Systolic blood pressure (Rattus norvegicus [20]) of 197.5 mmHg, a Systolic blood pressure (Rattus norvegicus [21]) of 173.7 mmHg and a Systolic blood pressure (Rattus norvegicus [22]) of 172 mmHg. The Systolic blood pressure (Rattus norvegicus [23]) was 173.5 mmHg, the Systolic blood pressure (Rattus norvegicus [24]) was 175.7 mmHg and the Systolic blood pressure (Rattus norvegicus [25]) was 168 mmHg. It also gave a Systolic blood pressure (Rattus norvegicus [26]) of 204 mmHg.
O=C(O)CN1C(=O)[C@@H](N[C@@H](CCc2ccccc2)C(=O)O)CCc2ccccc21 (stereo in doubt; 4b) showed an IC50 [1] of 2.8 nM.
Compound O=C(O)CN1C(=O)[C@@H](N[C@@H](CCc2ccccc2)C(=O)O)CCc2ccccc21 (stereo in doubt; 4e) has an IC50 [1] of 5.2 nM.
Compound O=C(O)CN1C(=O)[C@@H](N[C@@H](CCc2ccccc2)C(=O)O)CCc2ccccc21 (stereo in doubt; 4f) has an IC50 [1] of 58 nM.
CCOC(=O)[C@H](CCc1ccccc1)N[C@H]1CCc2ccccc2N(CC(=O)O)C1=O.Cl [BENAZEPRIL HYDROCHLORIDE] gave a Systolic blood pressure (Rattus norvegicus [2]) of 130.8 mmHg, a Systolic blood pressure (Rattus norvegicus [3]) of 185.8 mmHg and a Systolic blood pressure (Rattus norvegicus [4]) of 185.7 mmHg. It also gave a Systolic blood pressure (Rattus norvegicus [5]) of 168.7 mmHg, a Systolic blood pressure (Rattus norvegicus [6]) of 182.8 mmHg and a Systolic blood pressure (Rattus norvegicus [7]) of 177.3 mmHg. The Systolic blood pressure (Rattus norvegicus [8]) was 166.5 mmHg, the Systolic blood pressure (Rattus norvegicus [9]) was 180.2 mmHg and the Systolic blood pressure (Rattus norvegicus [10]) was 171.3 mmHg. For the same compound, the Systolic blood pressure (Rattus norvegicus [11]) was 193.6 mmHg and 200 mmHg and 198 mmHg, the Systolic blood pressure (Rattus norvegicus [12]) was 167.5 mmHg and the Systolic blood pressure (Rattus norvegicus [13]) was 162.2 mmHg. For the same compound, the Systolic blood pressure (Rattus norvegicus [14]) was 147.3 mmHg, the Systolic blood pressure (Rattus norvegicus [15]) was 146 mmHg and the Systolic blood pressure (Rattus norvegicus [16]) was 150.2 mmHg. For the same compound, the Systolic blood pressure (Rattus norvegicus [17]) was 131 mmHg, the Systolic blood pressure (Rattus norvegicus [18]) was 150 mmHg and the Systolic blood pressure (Rattus norvegicus [19]) was 186 mmHg. For the same compound, the Systolic blood pressure (Rattus norvegicus [20]) was 193.8 mmHg, the Systolic blood pressure (Rattus norvegicus [21]) was 169.8 mmHg and the Systolic blood pressure (Rattus norvegicus [22]) was 195.8 mmHg. The Systolic blood pressure (Rattus norvegicus [23]) was 172.4 mmHg, the Systolic blood pressure (Rattus norvegicus [24]) was 176.2 mmHg and the Systolic blood pressure (Rattus norvegicus [25]) was 182.8 mmHg. For the same compound, the Systolic blood pressure (Rattus norvegicus [26]) was 176 mmHg.
